CSC inhib – cancer stem cell viability inhibitors, primary screen, luminescence. cancer stem cell-like cells viability. hit rate 1.1% among 300,000. inhibition, % at 7.5 µM; in the data active = inhibition above about 75%; tested in HMLE shEcad cells
Calb FLC – C. albicans growth inhibition with fluconazole, primary screen, CaCi-2 strain, Alamar Blue fluorescence; growth inhibition, % (concentration not given with the values); C. albicans CaCi-2 (fluconazole-resistant clinical isolate) + fluconazole, 48 h; hit rate 0.57% among 300,000; AID 1979, 2009;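 active = growth inhibition above about 58% in most replicates, limit read from the data, passing the limit was not always enough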;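 note: all wells also contain fluconazole at 8 µg/ml as a sub-toxic cotreatment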
SKKanGAS inh – S. pyogenes SKKanGAS growth inhibitors in kanamycin, primary screen, streptokinase expression inhibitor project, SKKanGAS strain, BacTiter-Glo luminescence. hit rate 1.3% among 300,000. 6 h. inhibition, % at 7.5 µM;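 active = mean replicate score, as percent of positive control median, at least 50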;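 note: strain carries kanamycin resistance gene driven by streptokinase promoter and grows in 40 µg/ml kanamycin; loss of luminescence reflects streptokinase promoter inhibition or plain growth inhibition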
Mdm2 MdmX PPI – inhibitors of human Mdm2-MdmX association, primary screen, cell-based, luminescence, split luciferase, SaOS-2, uHTS; Protein Mdm4 (Homo sapiens) + E3 ubiquitin-protein ligase Mdm2 (Homo sapiens), …; SaOS-2 split-luciferase Mdm2/MdmX complementation; inhibition, % at 8 µM; hit rate 3% among 330,000; AID 485346, 2010;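 active = inhibition of at least 50% at 8 µM in the primary screen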
Target sequence (O15151 whole entry, looked up): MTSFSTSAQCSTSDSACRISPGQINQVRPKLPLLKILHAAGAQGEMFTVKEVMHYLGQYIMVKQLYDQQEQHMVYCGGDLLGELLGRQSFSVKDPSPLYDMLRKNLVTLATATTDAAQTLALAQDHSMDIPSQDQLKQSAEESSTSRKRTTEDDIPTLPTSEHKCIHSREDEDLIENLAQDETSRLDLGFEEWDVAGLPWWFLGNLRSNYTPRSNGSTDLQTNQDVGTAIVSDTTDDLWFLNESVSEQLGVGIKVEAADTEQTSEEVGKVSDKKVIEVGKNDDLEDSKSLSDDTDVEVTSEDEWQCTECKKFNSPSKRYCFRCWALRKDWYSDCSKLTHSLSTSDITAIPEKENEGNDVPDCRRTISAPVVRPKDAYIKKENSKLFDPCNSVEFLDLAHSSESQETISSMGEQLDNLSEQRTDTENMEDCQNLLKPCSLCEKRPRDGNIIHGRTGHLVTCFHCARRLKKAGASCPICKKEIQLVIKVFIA
Target sequence (Q00987 whole entry, looked up): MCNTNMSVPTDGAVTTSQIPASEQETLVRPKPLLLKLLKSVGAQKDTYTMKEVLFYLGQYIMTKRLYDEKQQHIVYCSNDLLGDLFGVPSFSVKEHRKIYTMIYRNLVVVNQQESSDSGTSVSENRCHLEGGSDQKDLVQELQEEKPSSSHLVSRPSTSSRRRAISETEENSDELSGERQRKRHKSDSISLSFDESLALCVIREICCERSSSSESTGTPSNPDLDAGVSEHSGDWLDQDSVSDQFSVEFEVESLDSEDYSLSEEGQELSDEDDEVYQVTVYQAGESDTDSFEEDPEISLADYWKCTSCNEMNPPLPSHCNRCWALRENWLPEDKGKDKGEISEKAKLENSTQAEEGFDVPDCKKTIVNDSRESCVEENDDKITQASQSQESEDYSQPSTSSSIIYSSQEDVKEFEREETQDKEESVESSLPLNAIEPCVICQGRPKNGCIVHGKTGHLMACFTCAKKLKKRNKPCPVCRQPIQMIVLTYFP
T cruzi repl – inhibitors of intracellular T. cruzi growth, primary screen, luminescence, NIH3T3 host cells; T. cruzi beta-gal in NIH3T3, 90 h; inhibition, % (concentration not given with the values); hit rate 1.4% among 300,000; AID 1885, 2009;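 active = mean inhibition across valid replicates above about 55%, limit read from the data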;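 note: signal also drops with host cell toxicity which is not excluded here; higher percent means less beta-gal luminescence so fewer parasites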
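Incubation – ≥90 h infection period, 3 h prior cell attachment · System – NIH/3T3 fibroblasts plus reporter T. cruzi · Doses – compound pinned at 50 nL/well, DMSO · Read-out basis – percent inhibition of parasite-derived β-gal signal · Signal – luminescent β-galactosidase signal after 60 min lysis · Also added – 5000 T. cruzi trypomastigotes/well · Medium – Low-serum DMEM with 2% FBS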
Beta apoptosis – inhibitors of cytokine-induced beta cell apoptosis, primary screen, luminescence; INS-1E cytokine-induced death, ATP luminescence, 48 h; percent of positive-control rescue, neutral wells zero; protection from apoptosis, % (test concentration not listed); hit rate 0.8% among 300,000;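 active = Every replicate reaches about 75%, or at least half do and their mean reaches it too, limit read from the data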;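 note: higher means more ATP so stronger rescue from cytokine killing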
Large screens that a line does not name were inactive. Shown are actives, neighbours in structure and some others; about 5.7% of the full set was active somewhere.

COc1ccccc1CNc1ccc(N2CCCCC2)cc1	T cruzi repl 65
Cc1n[nH]c(C)c1CCNCc1ccc(OCC(O)CN2CCCCC2)cc1 (stereo not given)	Calb FLC 71
Cc1ccc(NC(=O)/C=C/c2ccc([N+](=O)[O-])s2)c(C)c1	CSC inhib 106.7, Beta apoptosis 106.3 (no result: Mdm2 MdmX PPI)
CC12CCC(C/C1=N\N=C1\NC(=O)/C(=C\c3ccc(Cl)cc3)S1)C2(C)C (stereo not given)	CSC inhib 122, SKKanGAS inh 106
O=C(CSc1nnc(NC2CC2)s1)c1ccc[nH]1	none (no result: Calb FLC, SKKanGAS inh, T cruzi repl)
CN1C(=O)c2cccc(NC(=O)C3CCCCC3)c2C1=O	none
COc1ccccc1C(=O)NC(C(=O)NCCc1nc2ccccc2[nH]1)=C(C)C	none (no result: Beta apoptosis)
CCC(C)NCCOCCOc1ccc(Cl)cc1Br (stereo not given)	T cruzi repl 72.2
CC(/C=N\NC(=O)c1ccc2c(c1)OCO2)c1ccccc1 (stereo not given)	none
Cc1ccc(Cl)cc1N1CCN(Cc2cc3c(cc2O)CCC3)CC1	T cruzi repl 58
O=C(NCC1CCCN(Cc2nccs2)C1)c1cccc2ccccc12 (stereo not given)	none (no result: Beta apoptosis)
Cc1cc(N/N=C/c2cccc(Br)c2)nc2ccccc12	SKKanGAS inh 90.8
S=c1[nH]nc(-c2cc(-c3ccccc3)n[nH]2)n1/N=C/c1ccc(Cl)c(Cl)c1	none
O=C(OCn1ncc(Cl)c(Cl)c1=O)c1ccccc1Cl	Calb FLC 107.9, T cruzi repl 58.3, Beta apoptosis 100.7 (no result: Mdm2 MdmX PPI)
Cc1ccc(Cn2ccc(NC(=O)c3cc(-c4ccc(Cl)cc4)on3)n2)cc1	none
O=C(NCCCO)/C(=C/c1ccc(-c2cccc([N+](=O)[O-])c2)o1)NC(=O)c1ccccc1	none
Cn1nc([N+](=O)[O-])nc1Oc1ccccc1C(=O)N1CCOCC1	T cruzi repl 93
O=C(c1ccoc1)N1CCC2(CC1)Oc1ccc(F)cc1C(=O)C21CC(c2ccccc2)=NO1 (stereo not given)	Calb FLC 92
COCCCNC(=O)C[C@H]1C[C@H](C(=O)N(C(C)C)C(C)C)[C@@]2(C)c3[nH]c4cc(CCC(=O)N(C)C)ccc4c3CCN2C1=O	none (no result: CSC inhib, Calb FLC, SKKanGAS inh, T cruzi repl, Beta apoptosis)
CC(C)N(CCNCC(O)COc1ccc(C(C)(C)c2ccccc2)cc1)C(C)C (stereo not given)	none
COc1ccc(-c2cnc(N)nc2-c2ccc(OC)cc2)cc1	none
CC(C)=CCc1c(-c2ccc(O)cc2O)oc2cc3c(c(O)c2c1=O)C=CC(C)(C)O3	SKKanGAS inh 107
O=C(c1ccc(Cn2c(=O)[nH]c3ccccc3c2=O)cc1)N1CCN(c2ccc(F)cc2)CC1	Calb FLC 63
C[C@@H]1COC(=O)[C@H](Cc2ccc(F)cc2)CC/C=C/C[C@@H](CC(=O)N[C@@H](CO)Cc2ccccc2)C(=O)N1	none (no result: Calb FLC, SKKanGAS inh, T cruzi repl)
Brc1cc2c(cc1/C=N/Nc1nc(N3CCCC3)nc(N3CCOCC3)n1)OCO2	none
CCN(c1ccccc1)S(=O)(=O)c1ccc(C(=O)NCC(=O)Nc2ccc(F)c(F)c2F)cc1	none (no result: Calb FLC, SKKanGAS inh, T cruzi repl)
O=[N+]([O-])c1ccc(N/N=C/c2ccc(O)c(O)c2O)c(S(=O)(=O)N2CCOCC2)c1	Calb FLC 99.9 (no result: CSC inhib, Beta apoptosis)
COc1ccc(OC)c(NC(=O)c2nnn(Cc3ccccc3C)c2N)c1	CSC inhib 106
COc1ccc(/C=C2\N=C(SC)NC2=O)cc1	Calb FLC 90
COc1ccc(-c2nn(-c3ccccc3)cc2/C=N/Nc2ccc3ccccc3n2)cc1OC	Beta apoptosis 86
OC(COc1ccc(OCC(O)CN2CCN(Cc3ccccc3)CC2)cc1)CN1CCN(Cc2ccccc2)CC1 (stereo not given)	T cruzi repl 65
COc1ccc2c(c1)sc(=NC(=O)CS(=O)(=O)c1ccc(F)cc1)n2C	T cruzi repl 63 (no result: Beta apoptosis)
O=C(NCc1ccccn1)c1ccc(Cl)c(S(=O)(=O)N2CCOCC2)c1	none
CCN1CCN(CC(=O)N2CCCC(C(=O)c3ccc(Oc4ccccc4)cc3)C2)CC1 (stereo not given)	T cruzi repl 72
Cc1ccc2nc3c(c(C(=O)O)c2c1)CCC3	none
CCCC(=O)N(CCN(C(=O)CCC)c1ccccc1)c1ccccc1	Calb FLC inconclusive, Beta apoptosis 78.8
CC(C)C[C@H]1CN=C(Nc2ccccc2)N1CCC(C)c1ccccc1 (stereo not given in full)	Beta apoptosis 103 (no result: Calb FLC, SKKanGAS inh, T cruzi repl)
COC(=O)[C@]1(C)N[C@H](CN(C)C(=O)c2ccc(C)cc2)[C@@H]2C(=O)N(Cc3ccccc3)C(=O)[C@@H]21	none (no result: Calb FLC, SKKanGAS inh, T cruzi repl)
CC(=O)C1=C(C)NC(SCC(=O)c2ccc(F)cc2)=C(C#N)C1c1ccco1 (stereo not given)	none
OCCN(CCO)c1ccc(C(c2ccccc2Cl)c2ccc(N(CCO)CCO)cc2Cl)c(Cl)c1	SKKanGAS inh 83
CCOc1ccc(CNc2ccc(CNc3ncn[nH]3)cc2)cc1	Calb FLC 102
COc1cc2nc(C3CC3)n(NC(=O)c3ccc(F)cc3)c(=O)c2cc1OC	none
Cc1cc(C)n2nc(N)c(N=Nc3ccccc3)c2n1	none
COCCCNCCCOc1ccc(Cl)cc1C(C)(C)C	none
Cc1cc(C(=O)OC(C(=O)Nc2cccc(C(F)(F)F)c2)c2ccccc2)c(C)o1 (stereo not given)	SKKanGAS inh 71.2
Cc1nnc(NC(=O)c2cc(-c3ccncc3)nc3c(C)cccc23)s1	none
CCC[C@@H](CN1CCC[C@H]1CN1C(N)=NC[C@@H]1Cc1ccccc1)N1C[C@@H]([C@H](C)CC)N(CCCC2CCCC2)C1=N	Beta apoptosis 101 (no result: CSC inhib, Calb FLC, SKKanGAS inh, T cruzi repl)
Cn1nc(-c2ccccc2)c(CSc2ccccc2)c1Cl	SKKanGAS inh 62
CCCN1CCN(S(=O)(=O)c2ccc3c(c2)CCC(=O)N3)CC1	none (no result: CSC inhib, Calb FLC, SKKanGAS inh, T cruzi repl)
O=C(Nc1ccc2nc(-c3ccc(Br)o3)[nH]c2c1)c1cccs1	T cruzi repl 69
CCn1cnc2scc(-c3ccccc3)c2c1=O	none
CC(C)Cc1ccc(CN2CCCC(NC(=O)CSc3nncn3C)C2)cc1 (stereo not given)	T cruzi repl 55.0
O=C(Nc1cc2c3c(c1)CC(=O)N3CCC2)c1ccco1	none
C/C(=N\NC(=O)c1cc(-c2ccc(C)s2)[nH]n1)c1ccncc1	none
CCCCCCSc1cc(-c2nc3ccc(C)cn3c2NCc2ccccc2)ccc1OC	Beta apoptosis 116.8
CCCOc1ccc(CNC(=O)Cc2cccs2)cc1	none

Screens (PubChem)
